For assay [1], the system named is Staphylococcus simulans. In words: Antibacterial activity against Staphylococcus simulans 22 assessed as inhibition of bacterial growth incubated for 16 hrs in presence of C55-P by broth microdilution assay. The assay is classed as functional, organism-based. Put shortly: (§1)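 The antibiotic was pre-incubated with the cell wall precursor (e.g. UDP-GlcNAc, C55-PP, C55-P) before being given to the bacteria, with vancomycin as positive control.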
(In general: In broth dilution the organism is exposed to a series of concentrations in liquid medium.)

Assay [2] deals with Staphylococcus simulans. In words: Antibacterial activity against Staphylococcus simulans 22 assessed as inhibition of bacterial growth incubated for 16 hrs in presence of C15-PP by broth microdilution assay. It counts as functional, organism-based. Put shortly:
as §1

In assay [3] the test system is Staphylococcus simulans. Put plainly: Antibacterial activity against Staphylococcus simulans 22 assessed as inhibition of bacterial growth incubated for 16 hrs in presence of UDP-GlcNAc by broth microdilution assay. It counts as functional, organism-based. Put shortly:
as §1

For assay [4], the system named is Staphylococcus simulans. Put plainly: Antibacterial activity against Staphylococcus simulans 22 assessed as inhibition of bacterial growth incubated for 16 hrs in presence of C55-PP by broth microdilution assay. The assay is classed as functional, organism-based. Put shortly: as §1
Assay [5] deals with Staphylococcus simulans. Put plainly: Antibacterial activity against Staphylococcus simulans 22 assessed as inhibition of bacterial growth incubated for 16 hrs in presence of UDP-MurNAc-pp by broth microdilution assay. The assay is classed as functional, organism-based. Put shortly: as §1
The subject of assay [6] is Staphylococcus simulans. Put plainly: Antibacterial activity against Staphylococcus simulans 22 assessed as inhibition of bacterial growth incubated for 16 hrs in presence of C15-P by broth microdilution assay. It counts as functional, organism-based. Put shortly: as §1
Assay [7] has as its system Staphylococcus simulans. Put plainly: Antibacterial activity against Staphylococcus simulans 22 assessed as inhibition of bacterial growth incubated for 16 hrs in presence of lipid II by broth microdilution assay. The assay is classed as functional, organism-based. Put shortly: as §1
Assay [8] deals with Staphylococcus simulans. Put plainly: Antibacterial activity against Staphylococcus simulans 22 assessed as inhibition of bacterial growth incubated for 16 hrs in presence of lipid I by broth microdilution assay. The assay is classed as functional, organism-based. Put shortly:
as §1

Assay [9] concerns Staphylococcus simulans. In words: Antibacterial activity against Staphylococcus simulans 22 assessed as inhibition of bacterial growth incubated for 16 hrs in presence of 10 mM Ca2+ by broth microdilution assay. It counts as functional. Put shortly:
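MICs were read in µg/mL against indicator strains S. aureus 29213 and S. simulans 22. The growth medium was supplemented with Ca2+ at 5.0 or 10 mM.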

The nature of assay [10]: Binding affinity to calcium at 60 uM in pH 7.4 buffer by CD spectroscopy.
Assay [11] can be described thus: Binding affinity to lipid II at 0.5 to 2 equiv in Ca2+-containing buffer incubated for 2 hrs by TLC-based binding assay. As to conditions: dose 0.5-2 equiv.
The subject of assay [12] is Staphylococcus aureus. In words: Induction of UDP-MurNAc-pentapeptide accumulation in Staphylococcus aureus ATCC 29213 at 10 times MIC incubated for 60 mins by HPLC analysis. It counts as functional.
Assay [13] is described as follows: Binding affinity to undecaprenyl phosphate (C55-P) at 0.5 to 2 equiv in Ca2+-containing buffer incubated for 2 hrs by TLC-based binding assay. Particulars: dose 0.5-2 equiv.
The nature of assay [14]: Binding affinity to undecaprenyl phosphate (C55-P) assessed as reduction in lipid II synthesis at 0.5 to 2 equiv in presence of UDP-GlcNAc, UDPMurNAc-pentapeptide and Micrococcus flavus membrane vesicles and measured after 2 hrs by TLC analysis. Particulars: dose 0.5-2 equiv. Put shortly: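 C55-P was pre-treated with the antibiotic over a range of concentrations. UDP-GlcNAc, UDP-MurNAc-pentapeptide and M. flavus membrane vesicles containing MraY and MurG were then added, and lipid II formation was monitored.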

The source made the active and inactive calls. No cut-off for these calls is given here.

As for `CCCCCCCCCC(=O)N[C@@H](Cc1c[nH]c2ccccc12)C(=O)N[C@H](CC(N)=O)C(=O)N[C@@H](CC(=O)O)C(=O)N[C@H]1CNC(=O)[C@@H](Cc2c[nH]c3ccccc23)NC(=O)[C@H](CCC(=O)O)NC(=O)[C@@H](CO)NC(=O)CNC(=O)[C@H](CC(=O)O)NC(=O)[C@@H](C)NC(=O)[C@H](CC(=O)O)NC(=O)[C@H](CCCN)NC(=O)[C@H]2CCCCN2C1=O`, the outcome in [1], in assay [2], in assay [3], in assay [4], in assay [5] and in assay [6] was Active. Besides, the result in assay [7] and in [8] was Active.

`CCCCCCCCCC(=O)N[C@@H](Cc1c[nH]c2ccccc12)C(=O)N[C@H](CC(N)=O)C(=O)N[C@@H](CC(=O)O)C(=O)N[C@H]1CNC(=O)[C@H]2CCCN2C(=O)[C@H]([C@@H](C)CC)NC(=O)[C@@H]([C@@H](C)O)NC(=O)CNC(=O)[C@H](CC(=O)O)NC(=O)[C@@H](C)NC(=O)[C@H](CC(=O)O)NC(=O)CNC(=O)[C@H]2CCCCN2C1=O`: the outcome in assay [1], in assay [2], in [3], in assay [4], in assay [5] and in assay [6] was Active. Moreover, the result in [10], in assay [7] and in assay [8] was Active. Also, the MIC result in assay [9] is “inactive”.

`CCCCCCCCCC(=O)N[C@@H](Cc1c[nH]c2ccccc12)C(=O)N[C@@H](CC(N)=O)C(=O)N[C@@H](CC(=O)O)C(=O)N[C@@H]1C(=O)NCC(=O)N[C@@H](CCCN)C(=O)N[C@H](CC(=O)O)C(=O)N[C@H](C)C(=O)N[C@@H](CC(=O)O)C(=O)NCC(=O)N[C@H](CO)C(=O)N[C@@H]([C@@H](C)CC(=O)O)C(=O)N[C@@H](CC(=O)c2ccccc2N)C(=O)O[C@@H]1C`: the outcome in [1], in assay [2], in [3], in assay [4], in assay [5] and in [6] was Active. Moreover, the result in assay [7] and in assay [8] was Active. For the same compound, the result in [11], in assay [12], in assay [13] and in assay [14] was inactive.

Consider `CCCCCCCCCC(=O)N[C@@H](Cc1c[nH]c2ccccc12)C(=O)N[C@H](CC(N)=O)C(=O)N[C@@H](CC(=O)O)C(=O)N[C@H]1CNC(=O)[C@@H](CC(=O)c2ccccc2N)NC(=O)[C@H](CCC(=O)O)NC(=O)[C@@H](CO)NC(=O)CNC(=O)[C@H](CC(=O)O)NC(=O)[C@@H](C)NC(=O)[C@H](CC(=O)O)NC(=O)[C@H](CCCN)NC(=O)[C@H]2CCCCN2C1=O`, for which the outcome in assay [1], in [2], in assay [3], in assay [4], in assay [5] and in assay [6] was Active. For the same compound, the result in [7] and in assay [8] was Active.

In the case of `CN[C@H](CC(C)C)C(=O)N[C@H]1C(=O)N[C@@H](CC(N)=O)C(=O)N[C@H]2C(=O)N[C@H]3C(=O)N[C@H](C(=O)N[C@H](C(=O)O)c4cc(O)cc(O)c4-c4cc3ccc4O)[C@H](O)c3ccc(c(Cl)c3)Oc3cc2cc(c3O[C@@H]2O[C@H](CO)[C@@H](O)[C@H](O)[C@H]2O[C@H]2C[C@](C)(N)[C@H](O)[C@H](C)O2)Oc2ccc(cc2Cl)[C@H]1O`, the result in [5], in assay [7] and in [8] was inactive.

In the case of `CCCCCCCCCC(=O)N[C@@H](Cc1c[nH]c2ccccc12)C(=O)N[C@H](CC(N)=O)C(=O)N[C@@H](CC(=O)O)C(=O)N[C@H]1CNC(=O)[C@H]2CCCN2C(=O)[C@H]([C@@H](C)CC)NC(=O)[C@@H]([C@@H](C)O)NC(=O)CNC(=O)[C@H](CC(=O)O)NC(=O)[C@@H](C)NC(=O)[C@H](CC(=O)O)NC(=O)CNC(=O)CNC1=O`, the outcome in [1], in [2], in [3], in assay [4], in assay [5] and in assay [6] was Active. For the same compound, the outcome in assay [7] and in assay [8] was Active.

In the case of `CCCCCCCCCC(=O)N[C@@H](Cc1c[nH]c2ccccc12)C(=O)N[C@H](CC(N)=O)C(=O)N[C@@H](CC(=O)O)C(=O)N[C@H]1CNC(=O)[C@H]2CCCN2C(=O)[C@H](CCC(=O)O)NC(=O)[C@@H](CO)NC(=O)CNC(=O)[C@H](CC(=O)O)NC(=O)[C@@H](C)NC(=O)[C@H](CC(=O)O)NC(=O)[C@H](CCCN)NC(=O)[C@H]2CCCCN2C1=O`, the result in assay [1], in assay [2], in assay [3], in assay [4], in [5] and in [6] was Active. Also, the result in [10], in assay [7] and in [8] was Active. In addition, the MIC entry in assay [9] is “inactive”.

As for `CCCCCCCCCC(=O)N[C@@H](Cc1c[nH]c2ccccc12)C(=O)N[C@H](CC(N)=O)C(=O)N[C@@H](CC(=O)O)C(=O)N[C@H]1CNC(=O)[C@@H](Cc2c[nH]c3ccccc23)NC(=O)[C@H](CCC(=O)O)NC(=O)[C@@H](CO)NC(=O)CNC(=O)[C@H](CC(=O)O)NC(=O)[C@@H](C)NC(=O)[C@H](CC(=O)O)NC(=O)[C@H](CCCN)NC(=O)CNC1=O`, the outcome in [1], in assay [2], in [3], in assay [4], in assay [5] and in assay [6] was Active. Also, the result in assay [7] and in assay [8] was Active.

On to `CCCCCCCCCC(=O)N[C@@H](Cc1c[nH]c2ccccc12)C(=O)N[C@H](CC(N)=O)C(=O)N[C@@H](CC(=O)O)C(=O)N[C@H]1CNC(=O)[C@@H](CC(=O)c2ccccc2N)NC(=O)[C@H](CCC(=O)O)NC(=O)[C@@H](CO)NC(=O)CNC(=O)[C@H](CC(=O)O)NC(=O)[C@@H](C)NC(=O)[C@H](CC(=O)O)NC(=O)[C@H](CCCN)NC(=O)CNC1=O`, for which the result in assay [1], in assay [2], in assay [3], in assay [4], in [5] and in assay [6] was Active. The result in assay [7] and in [8] was Active.

The values above are taken from ChEMBL document CHEMBL4680073, “Total Synthesis of Laspartomycin C and Characterization of Its Antibacterial Mechanism of Action” (J Med Chem, 2016).
